Hits are enriched below; roughly 1.5% of the tested compounds scored in any of these assays.
MLL AF4-AF9 inh – inhibitors of human MLL-AF4/AF9 interaction; P42568; actives 0.47% (n = 350,000); AlphaScreen, biotin-AF4 peptide binding to FLAG-AF9; inhibition, % at 10 µM; AID 651704;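 active = every replicate reaching a set inhibition limit, whatever the replicate mean, cut at about 25% in these data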;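 also: 0% = plate neutral control median and 100% = total signal loss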
Target sequence (P42568 whole entry, looked up): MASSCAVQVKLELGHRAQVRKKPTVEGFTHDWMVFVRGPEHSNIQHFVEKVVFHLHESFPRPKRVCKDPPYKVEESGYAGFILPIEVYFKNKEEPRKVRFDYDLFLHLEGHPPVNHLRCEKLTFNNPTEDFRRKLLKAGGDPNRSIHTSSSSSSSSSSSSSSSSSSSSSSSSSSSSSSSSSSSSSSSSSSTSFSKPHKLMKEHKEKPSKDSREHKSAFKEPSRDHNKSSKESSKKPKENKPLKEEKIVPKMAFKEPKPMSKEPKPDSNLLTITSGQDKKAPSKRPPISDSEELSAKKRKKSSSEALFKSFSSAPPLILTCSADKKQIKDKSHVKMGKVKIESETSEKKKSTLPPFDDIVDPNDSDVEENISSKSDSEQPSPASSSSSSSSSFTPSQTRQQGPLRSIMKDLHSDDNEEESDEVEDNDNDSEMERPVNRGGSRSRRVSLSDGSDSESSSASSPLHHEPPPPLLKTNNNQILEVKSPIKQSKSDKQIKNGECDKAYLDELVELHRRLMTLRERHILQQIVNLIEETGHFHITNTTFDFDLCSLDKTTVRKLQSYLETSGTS
ERAP1 inh – blocks human ERAP1 aminopeptidase activity; AID 652197; inhibition, % at 10.7 µM; recombinant ERAP1, Leu-AMC fluorescence, 60 min; Q9NZ08; actives 0.15% (n = 340,000);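 active = mean replicate inhibition of at least 30%, or all replicates individually reaching that 30% level; inactive = mean below 30% and not every replicate reaching it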;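 also: 0% = neutral control wells and 100% = L-leucinethiol positive control wells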
RAD52 inh – blocks human RAD52 DNA annealing | P43351 | recombinant RAD52 DNA annealing, FRET fluorescence | inhibition, % at 18.7 µM | actives 0.46% (n = 360,000);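 active = every replicate showing at least 50% inhibition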
INS-1E GSIS act – GLuc luminescence reporter in INS-1E cells, primary screen for activators of glucose-dependent secretion of insulin. activation, % at 16.6 µM. actives 0.61% (n = 370,000). INS-1E GLuc reporter insulin secretion, 2-3 h;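 active = lowest replicate activation of at least 40%, so every replicate reaches that level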;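 also: 0% = median of neutral control wells and 100% = median of IBMX positive control wells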
S100A4 MyoIIA – S100A4-myosin IIA interaction inhibition; actives 0.14% (n = 360,000); S100A4/TAMRA-MyoIIA peptide fluorescence polarization; AID 652163; P26447; inhibition, % at 10.7 µM;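 active = mean inhibition of at least 70% across replicates, with every replicate also reaching that level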
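incubation = readout 5 min after mixing, signal stable up to 60 min | system = S100A4 monomer protein | buffer or medium = HEPES pH 7.2 with CaCl2, KCl, NaCl, DTT, Triton | benchmarks = neutral control DMSO, positive control TFP | also added = fluorescent myosin IIA peptide, 5 nM | compound dosing = one concentration per compound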
* = called active by the depositor; . = no result shown; ! = a repeat was not active.

SMILES	MLL AF4-AF9 inh	ERAP1 inh	RAD52 inh	INS-1E GSIS act	S100A4 MyoIIA
O=C(C[C@@H]1C[C@H]2c3cc(NC(=O)Nc4ccccc4F)ccc3O[C@H]2[C@@H](CO)O1)NCc1ccc2c(c1)OCO2	.	.	.	11	.
CNC[C@@H]1OCCCC[C@H](C)Oc2ccc(NS(C)(=O)=O)cc2C(=O)N([C@@H](C)CO)C[C@@H]1C	-8	4	-2	33	89*
O=C(C1CCCC1)N1C[C@@H]2[C@H](c3ccccc31)[C@@H](CO)N2C(=O)c1ccccc1F	-3	-1	13	2	115*
Cc1nc2nc(C)n(CCN3CCOCC3)c(=O)c2c(-c2cccc([N+](=O)[O-])c2)c1C(=O)CCCCCCCCCCN1CCC(c2ccccc2)(c2ccccc2)CC1	15	2	97*	-15	8
C[C@@H]1CN([C@H](C)CO)C(=O)Cc2cc(NC(=O)Nc3cccc4ccccc34)ccc2O[C@H]1CN(C)C	2	-2	9	-11	-2
N/C(=N\OC(=O)c1ccccc1Br)c1cccc([N+](=O)[O-])c1	-1	1	-11	41*	-4
Cc1ccc(-c2ccc3c(c2)O[C@H](CN(C)C(=O)C2CCCCC2)[C@@H](C)CN([C@H](C)CO)S3(=O)=O)cc1	.	.	.	1	.
CC(C)CC#Cc1ccc([C@H]2[C@@H](CO)N3C(=O)CN(C(=O)NC(C)C)C[C@H]23)cc1	.	.	.	-8	.
C[C@H]1CCCCO[C@H](CN(C)Cc2ccc3c(c2)OCO3)[C@@H](C)CN([C@@H](C)CO)C(=O)c2cc(NS(=O)(=O)c3ccc(Cl)cc3)ccc2O1	8	0	55*	-30	3
CCCNC(=O)Nc1ccc2c(c1)OC[C@@H](C)N(C(=O)C1CC1)C[C@H](C)[C@@H](OC)CN(C)C2=O	1	1	14	0	98*
C[C@H]1CN([C@@H](C)CO)C(=O)c2cc(N(C)C)ccc2O[C@H]1CN(C)Cc1ccc(C(=O)O)cc1	0	.	.	8	.
O=C(Nc1ccc(F)cc1)N1CCCCN2[C@H](C1)[C@@H](c1ccc(-c3ccccc3F)cc1)[C@@H]2CO	-1	-1	55*	.	1
COCCNC(=O)c1cccc2c1-c1ccccc1C2=O	1	2	-12	-12	-3
C[C@H](CO)N1C[C@H](C)[C@@H](CN(C)Cc2ccc3c(c2)OCO3)OCCCC[C@H](C)Oc2ccc(NC(=O)Nc3cccc4ccccc34)cc2C1=O	.	.	.	-1	.
COc1ccc(-c2ccc3c(c2)[C@H]2[C@H](CCN2C(=O)C2CCCC2)[C@H](CO)N3C)cc1	26*	3	49	-47	10
CCCCc1c(Cc2ccccc2)ncn1CCc1ccccc1OC	15	.	-5	174*	34
COc1ccc(C(=O)CCS(=O)(=O)c2ccc(F)cc2)cc1OC	1	-1	6	60*	-3
O=C(c1ccccc1)N1CCCCC1	-6	-3	-12	9	2
COC(=O)C1=C(C)N(Cc2ccccc2)C(=NCc2ccccc2)N[C@H]1c1cccc(F)c1	10	53*	23	.	3
Cc1ccc(S(=O)(=O)NC2=C(N3CCN(c4ccccc4F)CC3)C(=O)c3ccccc3C2=O)cc1	35*	3	-9	-21	-2
O=C(c1ccccc1)N(C(=O)c1ccccc1)N1CCCC1	-2	-1	-16	45*	15
Cc1ccccc1-c1ccc([C@H]2[C@H]3CN(S(=O)(=O)Cc4ccccc4)CCCCN3[C@H]2CO)cc1	4	-1	35	-7	0
COc1cc(N/C(N)=N/c2nc(C)cc(C)n2)cc(OC)c1	6	-3	81*	3	1
COc1ccc(NC(=O)c2sc3nc(N4CCOCC4)c4c(c3c2N)CC(C)(C)OC4)cc1	-1	-3	-3	26	1
COc1ccc(C=CC(=O)c2ccc3cc(OC)c(OC)cc3c2)cc1OC	2	-3	-13	.	5
O=C(C[C@@H]1CC[C@H](NC(=O)c2ccncc2)[C@H](CO)O1)Nc1ccc(-c2ccccc2)cc1	.	.	.	6	.
Cc1ccc(S(=O)(=O)N2CCC3(CC2)CC(=O)c2ccccc2O3)cc1	0	-2	-4	-6	-4
CNC(=O)/C(C#N)=C\c1ccc(CNS(=O)(=O)c2ccc(Cl)cc2)o1	-2	33*	-11	1	-2

Assay outcomes from PubChem.
